The source of these data is ChEMBL document CHEMBL3751743, “Synthesis and anti-cancer screening of novel heterocyclic-(2H)-1,2,3-triazoles as potential anti-cancer agents” (Medchemcomm, 2015).

The GI50 is the concentration that inhibits growth by half.

The nature of the assay: Cytotoxicity against human Hs578T cells assessed as reduction of cell viability after 48 hrs by calcein-AM-based fluorescence analysis. The note with it: Hs-578T. Type of assay: functional. A digest of the protocol:
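Cells seeded at 3,000 per well in DMEM with 10% FBS and left overnight at 37 °C. A range of compound concentrations or vehicle was then added for 48 h. Cells were washed with DPBS pH 7.4 and loaded with 2 μM calcein-AM for 30 min at 25 °C. Fluorescence read at ex 490/em 520 nm; viability is given relative to untreated control (100%). Mean ± s.d.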

As to `COc1cc(-c2n[nH]nc2-c2cc3ccccc3o2)cc(OC)c1OC`, the GI50 is 20 nM.
With `COc1cc(OC)cc(-c2n[nH]nc2-c2cc3ccccc3s2)c1` the figure was 65 nM.
